# In the library only some 1.5% were active in any assay of this set; here they are far more common.
# S100A4 inh HTS: inhibitors of human S100A4 binding to myosin IIA peptide | P26447 | S100A4/TAMRA-MyoIIA peptide fluorescence polarization | inhibition, % at 10.7 µM | 0.14% of 360,000 active;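 active = mean inhibition of at least 70% across replicates, with every replicate also reaching that level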
# Target sequence (P26447 whole entry, looked up): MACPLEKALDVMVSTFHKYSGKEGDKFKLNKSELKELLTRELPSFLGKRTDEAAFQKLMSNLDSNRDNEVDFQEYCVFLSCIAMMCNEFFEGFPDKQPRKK
#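 Material: S100A4 monomer protein | Medium: HEPES pH 7.2 with CaCl2, KCl, NaCl, DTT, Triton | Reagent: Labelled myosin peptide probe, 5 nM | Doses: One dose per compound | Times: 5 min incubation before reading | Benchmarks: Neutral control DMSO, positive control TFP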
# RAD52 anneal inh: RAD52 (human) annealing inhibition. P43351. 0.46% of 360,000 active. recombinant RAD52 DNA annealing, FRET fluorescence. AID 651710. inhibition, % at 18.7 µM;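 active = every replicate showing at least 50% inhibition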
# Target sequence (P43351 whole entry, looked up): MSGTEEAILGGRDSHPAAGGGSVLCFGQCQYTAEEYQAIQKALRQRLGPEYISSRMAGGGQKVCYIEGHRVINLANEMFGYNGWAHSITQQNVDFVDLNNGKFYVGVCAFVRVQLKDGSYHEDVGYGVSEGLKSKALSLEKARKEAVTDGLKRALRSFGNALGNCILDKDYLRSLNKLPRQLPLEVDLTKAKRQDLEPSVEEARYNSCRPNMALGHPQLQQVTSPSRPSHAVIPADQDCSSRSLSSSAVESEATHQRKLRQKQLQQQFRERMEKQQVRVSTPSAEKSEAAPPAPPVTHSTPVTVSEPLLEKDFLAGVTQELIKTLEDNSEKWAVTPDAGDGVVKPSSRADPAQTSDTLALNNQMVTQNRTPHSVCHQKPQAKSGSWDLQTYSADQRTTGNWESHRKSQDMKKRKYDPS
# dFosB act: enhances mouse delta FosB homodimer DNA binding. P13346. purified delta FosB, TAMRA-CDK5 oligo fluorescence polarization; percent of positive-control signal above neutral wells. activation, % at 25 µM. 0.99% of 340,000 active. AID 493131;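 active = mean activation above about 17%, with every replicate also reaching it, limit read from the data, passing the limit was not always enough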
# RAD54 branch: RAD54 (human) branch migration inhibition; RAD54 Holliday junction branch migration, FAM/BHQ fluorescence; AID 602329; 0.14% of 360,000 active; Q92698; inhibition, % at 10.4 µM;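 active = mean normalized replicate activity at least 40 and at least half of replicates scoring 40 or more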;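 also: 0% = median of neutral control wells and 100% = median of positive control wells; inhibitors cause a drop in the FAM fluorescence signal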
# MLL AF4-AF9 inh: blocks AF4 peptide binding to human AF9. P42568. AID 651704. AlphaScreen, biotin-AF4 peptide binding to FLAG-AF9. inhibition, % at 10 µM. 0.47% of 350,000 active;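 active = every replicate reaching a set inhibition limit, whatever the replicate mean, cut at about 25% in these data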;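 also: 0% = plate neutral control median and 100% = total signal loss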
# AlphaScreen intf: AlphaScreen signal interference counter-screen hit; AID 720494; signal luminescence; 45% of 530 active; AC50, µM (titrated, usually from 12 µM), without a hit: at the highest dose activity change, negative = inhibition; shares compounds with MLL AF4-AF9 inh; cut-off not given, nearly all actives have AC50 up to about 14 µM
# * = called active by the depositor; . = no result given.
SMILES,S100A4 inh HTS,RAD52 anneal inh,dFosB act,RAD54 branch,MLL AF4-AF9 inh,AlphaScreen intf
CCC(=O)NC(c1ccc(N(C)C)cc1)c1c(O)ccc2ccccc12 (stereo unspecified),-4,-8,-6,-2,24,-17%
CCN1C(=O)/C(=C\C(=O)c2cccs2)c2cc(Br)ccc21,3,-2,-11,.,37*,0%
O=C(NC1CCCCC1)C(c1cccs1)N(CCCN1CCOCC1)C(=O)c1ccc(-c2ccccc2)[nH]1 (stereo unspecified),-8,-17,-5,.,31*,-17%
COc1ccc(NC2CCCN(Cc3cccc4cnccc34)C2)cc1OC (stereo unspecified),-7,26,0,3,26*,-28%
O=C(N/N=C/c1cc(Cl)cc([N+](=O)[O-])c1O)c1cccc(S(=O)(=O)N2CCOCC2)c1,-4,-12,-5,3,36*,12µM*
Cc1[nH]c2ccccc2c1N=Nc1ccccc1F,-1,3,-3,.,41*,8µM*
c1cc(-c2ccc(C3[C@H]4CNC[C@@H]3N4CC3CCOCC3)cc2)ccn1 (stereo partly specified),10,-14,.,.,3,.
O=C1C(c2c(O)[nH]c3ccccc23)=Nc2ccccc21,-6,-9,1,-4,-3,.
C=C[C@@H](CO)NS(=O)(=O)c1ccc(Br)cc1,16,-4,.,.,-4,.
CCC(=O)N1CCC2(CC1)CN(CC1CCCCC1)[C@@H](CO)c1c2c2ccc(OC)cc2n1C,.,.,.,.,8,.
COc1ccc(C(=O)NC2CCCCC2)cc1S(=O)(=O)N1CCOCC1,2,2,-3,-1,-4,.
O=[N+]([O-])c1ccc(N=Nc2c(Cl)cc(O)cc2Cl)cc1,2,5,-10,-10,52*,14µM*
Cc1nn(-c2ccccc2)c(Cl)c1/C=C1\C(=O)N(C)C(=S)N1C,-4,-30,-6,.,40*,-24%
Oc1c(C(c2ccc(Cl)cc2)N2CCCC2)cc(Cl)c2cccnc12 (stereo unspecified),-3,-20,-7,.,56*,-44%
CN(C)c1ccc(NC2=C(Cl)C(=O)c3ccccc3C2=O)cc1,-1,0,-8,6,64*,1.9µM*
CO[C@@H]1CN(C)C(=O)c2ccc(NC(=O)c3cccc(F)c3)cc2OC[C@H](C)N(C)C[C@H]1C,11,-1,.,-9,-4,.
C[C@@H]1CN([C@@H](C)CO)C(=O)c2cc(N(C)C)ccc2O[C@H]1CN(C)Cc1ccccc1,-5,-13,.,0,-3,.
O=C(C1CCCC1)N1CC2(C1)[C@@H](c1ccccc1)[C@H](CO)N2C(=O)NC1CCCC1,1,-2,.,.,-1,.
C[C@@H]1CN([C@H](C)CO)C(=O)CCCn2cc(nn2)CO[C@@H]1CN(C)S(=O)(=O)c1ccccc1C#N,6,5,.,.,-2,.
CNC(=S)N1N=C(c2ccc(C)cc2)CC1c1ccc(N(C)C)cc1 (stereo unspecified),-4,-26,5,-5,31*,-27%
COc1cc(O)c(C(CCN2CCCCC2)c2ccc(N(C)C)cc2)c(OC)c1 (stereo unspecified),3,3,-10,-5,33*,12µM*
C[C@H](CO)N1C[C@H](C)[C@H](CN(C)C(=O)Cc2cccnc2)Oc2ncc(-c3cccnc3)cc2C1=O,14,5,.,4,0,.
COc1ccc(/C=C/C(=O)c2cc3c(cc2N)OCO3)cc1,-5,-12,-3,.,38*,-30%
CO[C@H]1CN(C)C(=O)c2cc(NC(=O)c3ccccc3F)ccc2OC[C@@H](C)NC[C@H]1C,0,-11,.,-19,-2,.
O=C(Nc1ccc(F)cc1)N1[C@@H]2CNC[C@H]1C2c1ccc(/C=C/c2ccccc2)cc1 (stereo partly specified),1,38,.,.,12,.
SMILES,S100A4 inh HTS,RAD52 anneal inh,dFosB act,RAD54 branch,MLL AF4-AF9 inh,AlphaScreen intf
CCN1CCCc2cc(CN(CCN3CCOCC3)C(=S)Nc3cccc(C)c3)ccc21,-4,-11,1,3,37*,-22%
COc1ccc(CN(C)C[C@@H]2Oc3ccc(NC(=O)NC4CCCCC4)cc3C(=O)N([C@H](C)CO)C[C@H]2C)cc1,-5,-4,.,40,-2,.
O=[N+]([O-])c1cc(/C=N/Nc2nc3ccccc3[nH]2)c(O)cc1O,3,-14,.,.,41*,1.6µM*
O=C(NCC[C@@H]1CC[C@@H](NC(=O)C2CCC2)[C@@H](CO)O1)c1cc(Cl)cc(Cl)c1,-14,-17,.,1,-3,.
COc1ccc(C#Cc2ccc3c(c2)[C@H]2[C@H](CCN2C(=O)c2ccncc2)[C@@H](CO)N3)cc1,-5,51*,.,.,34*,13µM*
Cc1[nH]n(-c2ccccc2)c(=O)c1N=Nc1c(O)cc(S(=O)(=O)N(C)C)c2ccccc12,1,-10,-4,-22,50*,9%
Cc1[nH]c2ccccc2c1C(C#N)(C#N)C1C(=O)c2ccccc2C1=O,2,-12,-11,0,65*,2µM*
Cn1cnc(S(=O)(=O)N2C[C@H](O)COC[C@H]3O[C@H](CC(=O)NC4Cc5ccccc5C4)CC[C@@H]32)c1,4,3,.,-3,-1,.
CN(C)c1ccc(N=C/C=C2/N(C)c3ccccc3C2(C)C)cc1,-44,-115,-12,-7,48*,11µM*
COc1cccc(-c2ccc3c(c2)[C@H]2[C@H](CCN2C(=O)C2CCCCC2)[C@@H](CO)N3)c1,-7,-1,.,.,40*,-29%
C[C@@H]1CN([C@H](C)CO)C(=O)c2cccc(NC(=O)Nc3ccccc3)c2O[C@H]1CN(C)C(=O)Nc1ccccc1,7,-6,.,-10,-3,.
CO[C@H]1CC[C@H]2CCOc3c(C#N)cccc3C(=O)N(C)C[C@H](C)C(=O)N(C)C[C@H]1O2,-4,11,.,3,-1,.
C/C=C/c1ccc2c(c1)O[C@@H](CN(C)Cc1ccc(F)cc1)[C@H](C)CN([C@@H](C)CO)S2(=O)=O,9,3,.,-10,8,.
Cc1cc2c(OCC(O)CNC3CCCCC3)cccc2[nH]1 (stereo unspecified),-4,20,-4,.,29*,-15%
COc1ccc(-c2nnc(SCC(=O)c3ccc[nH]3)o2)cc1,.,.,6,-16,.,.
C/C=C/c1ccc2c(c1)O[C@@H](CN(C)C(=O)Cc1ccncc1)[C@H](C)CN([C@@H](C)CO)S2(=O)=O,-6,1,.,-11,3,.
C[C@H]1CCCCO[C@H](CN(C)C(=O)Nc2cccc3ccccc23)[C@@H](C)CN([C@@H](C)CO)C(=O)c2cc(NC(=O)Nc3ccc4c(c3)OCO4)ccc2O1,-24,1,.,3,1,.
